Assay [1] in a line: Inhibition of NFkappaB transcriptional activity in LPS-stimulated mouse RAW264.7 cells. The essentials:
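IC50 for inhibition of NF-κB transcription, reported as mean ± SD from at least three independent assays.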

For assay [2], the system named is Rattus norvegicus. As to the kind of experiment: Neuroprotective activity in contusion injury induced Sprague-Dawley rat SCI model assessed as reduction in edema in spinal cord at 10 to 30 mg/kg, ip administered once daily for 14 days by H and E staining based assay. Particulars: dose 10-30 mg/kg, time 14.0 day. In kind it is functional, organism-based. The procedure, abridged:
(§1)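 Rats with SCI from weight-drop contusion received 10, 20 or 30 mg/kg i.p., suspended in 2% CMC, daily for 14 days. Spinal cord tissue sections stained with H&E for histopathology and edema. Three independent experiments, mean ± SEM, one-way ANOVA with Tukey post hoc test.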

Assay [3] concerns Rattus norvegicus. As to the kind of experiment: Neuroprotective activity in Sprague-Dawley rat SCI model assessed as reduction in NFkappaB expression in spinal cord at 10 to 30 mg/kg, ip administered once daily for 14 days by Western blot analysis. Particulars: dose 10-30 mg/kg, time 14.0 day. In kind it is functional, organism-based. The procedure, abridged: (§2)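 Weight-drop contusion SCI rats treated with 10, 20 or 30 mg/kg i.p. in 2% CMC daily for 14 days. Spinal cord tissue analysed by western blot for NF-κB, p-IκBα and TLR4, with band quantification. Mean ± SEM of three independent experiments.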

For assay [4], the system named is Rattus norvegicus. In words: Neuroprotective activity in Sprague-Dawley rat SCI model assessed as reduction in TLR4 expression in spinal cord at 10 to 30 mg/kg, ip administered once daily for 14 days by Western blot analysis. The format is functional, organism-based. As to conditions: dose 10-30 mg/kg, time 14.0 day. The procedure, abridged:
as §2

Assay [5] deals with Rattus norvegicus. In words: Neuroprotective activity in Sprague-Dawley rat SCI model assessed as increase in GSH level at 10 to 30 mg/kg, ip administered once daily for 14 days. In kind it is functional, organism-based. As to conditions: dose 10-30 mg/kg, time 14.0 day. The procedure, abridged: (§3)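 Spinal cord of weight-drop contusion SCI rats dosed at 10, 20 or 30 mg/kg i.p. in 2% CMC daily for 14 days. Oxidative stress indices MDA, GSH and SOD measured in spinal cord. Mean ± SEM, three independent experiments, one-way ANOVA with Tukey test against sham and SCI groups.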

For assay [6], the system named is Rattus norvegicus. In words: Neuroprotective activity in ip dosed contusion injury induced Sprague-Dawley rat SCI model assessed as restoration of motor functions administered once daily for 14 days. In kind it is functional, organism-based. As to conditions: dose 10-30 mg/kg, time 14.0 day. The procedure, abridged: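 Spinal cord contusion made by weight drop, a rod dropped onto the cord. Dosing at 10, 20 and 30 mg/kg i.p., suspended in 2% CMC, once daily for 14 days. Motor function scored on the BBB scale on days 1, 4, 7, 10 and 14. Mean ± SEM from three independent experiments, one-way ANOVA with Tukey post hoc test, compared with sham and SCI groups.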

Assay [7] deals with Rattus norvegicus. In words: Neuroprotective activity in contusion injury induced Sprague-Dawley rat SCI model assessed as improvement in ratio of wet to dry spinal cord weight at 10 to 30 mg/kg, ip administered once daily for 14 days. In kind it is functional, organism-based. As to conditions: dose 10-30 mg/kg, time 14.0 day. The procedure, abridged: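 Weight-drop contusion SCI, with a rod dropped on the cord. Rats given 10, 20 or 30 mg/kg i.p. in 2% CMC once a day for 14 days. Ratio of wet to dry spinal cord weight measured 24 h post-SCI. Mean ± SEM of three independent experiments, one-way ANOVA with Tukey test.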

Assay [8] concerns Rattus norvegicus. As to the kind of experiment: Neuroprotective activity in Sprague-Dawley rat SCI model assessed as reduction in IL-1beta level at 10 to 30 mg/kg, ip administered once daily for 14 days by ELISA. In kind it is functional, organism-based. As to conditions: dose 10-30 mg/kg, time 14.0 day. The essentials: (§4)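 After weight-drop contusion SCI, rats received 10, 20 or 30 mg/kg i.p. as a 2% CMC suspension once daily for 14 days. TNF-α, IL-1β and IL-6 levels determined by ELISA. Mean ± SEM from three independent experiments, one-way ANOVA followed by Tukey post hoc test.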

The test system of assay [9] is Rattus norvegicus. In words: Neuroprotective activity in Sprague-Dawley rat SCI model assessed as reduction in IL-6 level at 10 to 30 mg/kg, ip administered once daily for 14 days by ELISA. In kind it is functional, organism-based. Particulars: dose 10-30 mg/kg, time 14.0 day. The procedure, abridged:
as §4

Assay [10] has as its system Rattus norvegicus. As to the kind of experiment: Neuroprotective activity in contusion injury induced Sprague-Dawley rat SCI model assessed as restoration of tissue histopathology in spinal cord at 10 to 30 mg/kg, ip administered once daily for 14 days by H and E staining based assay. As to conditions: dose 10-30 mg/kg, time 14.0 day. The format is functional, organism-based. The essentials:
as §1

For assay [11], the system named is Rattus norvegicus. In words: Neuroprotective activity in ip dosed Sprague-Dawley rat SCI model assessed as increase in nissl bodies administered once daily for 14 days by Nissl staining based assay. In kind it is functional, organism-based. As to conditions: dose 10-30 mg/kg, time 14.0 day. The procedure, abridged: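 Contusion SCI by weight drop. Treatment at 10, 20 or 30 mg/kg i.p. in 2% CMC once daily for 14 days. Neuronal damage assessed by Nissl staining of the spinal cord, with Nissl bodies quantified. Mean ± SEM from three independent experiments.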

Assay [12] deals with Rattus norvegicus. As to the kind of experiment: Neuroprotective activity in contusion injury induced Sprague-Dawley rat SCI model assessed as inhibition of morphological changes in spinal cord at 10 to 30 mg/kg, ip administered once daily for 14 days by H and E staining based assay. Particulars: dose 10-30 mg/kg, time 14.0 day. The format is functional, organism-based. The procedure, abridged: as §1

Assay [13] has as its system Rattus norvegicus. In words: Neuroprotective activity in Sprague-Dawley rat SCI model assessed as reduction in IkappaBalpha expression in spinal cord at 10 to 30 mg/kg, ip administered once daily for 14 days by Western blot analysis. In kind it is functional, organism-based. Particulars: dose 10-30 mg/kg, time 14.0 day. The essentials:
as §2

Assay [14] concerns Rattus norvegicus. As to the kind of experiment: Neuroprotective activity in Sprague-Dawley rat SCI model assessed as increase in SOD level at 10 to 30 mg/kg, ip administered once daily for 14 days. Particulars: dose 10-30 mg/kg, time 14.0 day. The format is functional, organism-based. The essentials: as §3
The subject of assay [15] is Rattus norvegicus. In words: Neuroprotective activity in Sprague-Dawley rat SCI model assessed as reduction in MDA level at 10 to 30 mg/kg, ip administered once daily for 14 days. The format is functional, organism-based. Particulars: dose 10-30 mg/kg, time 14.0 day. The essentials:
as §3

The subject of assay [16] is Rattus norvegicus. In words: Neuroprotective activity in Sprague-Dawley rat SCI model assessed as reduction in TNFalpha level at 10 to 30 mg/kg, ip administered once daily for 14 days by ELISA. In kind it is functional, organism-based. Particulars: dose 10-30 mg/kg, time 14.0 day. The procedure, abridged: as §4

Active and inactive are the calls of the source. No cut-off for these calls is given here.

We go through nine molecules from ChEMBL document CHEMBL4813996, “Design and development of 1,3,5-triazine derivatives as protective agent against spinal cord injury in rat via inhibition of NF-ĸB” (Bioorg Med Chem Lett, 2021).

As to `Cc1ccc(N2CCN(Cc3ccc(C(=O)Nc4nc(C)nc(Nc5nccc(-c6nccs6)n5)n4)cc3)CC2)cc1`, the IC50 in assay [1] was 9.9 µM.
For the molecule `Cc1nc(NC(=O)c2ccc(CN3CCN(c4ccc([N+](=O)[O-])cc4)CC3)cc2)nc(Nc2nccc(-c3nccs3)n2)n1`, in [1], the half-maximal inhibitory concentration (IC50) turned out to be 6.12 µM. This IC50 lies about 1.6-fold lower than the previous one.
Take `Cc1nc(NC(=O)c2ccc(CN3CCN(c4ccc(Br)cc4)CC3)cc2)nc(Nc2nccc(-c3nccs3)n2)n1`: it took 3.21 µM to reach half-maximal inhibition in [1] (IC50).
With `Cc1nc(NC(=O)c2ccc(CN3CCN(c4ccc(Cl)cc4)CC3)cc2)nc(Nc2nccc(-c3nccs3)n2)n1`, the outcome in the assay with Rattus norvegicus [2], in the assay on Rattus norvegicus [3], with Rattus norvegicus [4], in the assay with Rattus norvegicus [5], with Rattus norvegicus [7] and in the assay on Rattus norvegicus [8] was Active. Besides, the result in the assay with Rattus norvegicus [9], in the assay on Rattus norvegicus [10], in the assay with Rattus norvegicus [12], with Rattus norvegicus [13], in the assay with Rattus norvegicus [14] and in the assay with Rattus norvegicus [15] was Active. The outcome in the assay with Rattus norvegicus [16] was Active. Further, the Activity result in the assay with Rattus norvegicus [6] and with Rattus norvegicus [11] was “Dose-Dependent Effect” each time. In addition, inhibition in assay [1] was half-maximal at 1.04 µM (IC50).
The molecule `COc1ccc(N2CCN(Cc3ccc(C(=O)Nc4nc(C)nc(Nc5nccc(-c6nccs6)n5)n4)cc3)CC2)cc1` yielded an IC50 in [1] of 87.3 µM.
As for `C[C@@H]1C[C@H]2[C@@H]3CCC4=CC(=O)C=C[C@]4(C)[C@@]3(F)[C@@H](O)C[C@]2(C)[C@@]1(O)C(=O)CO` [DEXAMETHASONE], the IC50 in assay [1] was 0.92 µM.
Turning to `Cc1ccc(NC(=O)c2ccc(CN3CCN(C)CC3)cc2)cc1Nc1nccc(-c2cccnc2)n1` [IMATINIB], the IC50 in assay [1] stood at 1.34 µM.
As to `Cc1nc(NC(=O)c2ccc(CN3CCN(c4ccc(O)cc4)CC3)cc2)nc(Nc2nccc(-c3nccs3)n2)n1`, the IC50 in assay [1] came out at 54.2 µM.
Take `Cc1nc(NC(=O)c2ccc(CN3CCN(c4ccccc4)CC3)cc2)nc(Nc2nccc(-c3nccs3)n2)n1`: in assay [1], the IC50 was 136 µM.
